Laboratory results from ChEMBL document CHEMBL1125337, “Synthesis and antibacterial activity of a series of basic amides of teicoplanin and deglucoteicoplanin with polyamines” (J Med Chem, 1992).
Values after ≈ are worked out from the molar mass of the structure shown.

What was measured:
[1] = Association constant to Ac2-L-Lys-D-Ala-D-Ala determined at pH 9; Value ranges from (9.5E4-3.5E5)
Enterococcus faecalis = test: Minimum inhibitory concentration against Enterococcus faecalis ATCC 7080; assay type: functional
Procedure, shortened: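 Microbroth dilution MIC (µg/mL), final inoculum 10^4 cfu/mL, incubated 24 h at 37 °C in air.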

Staphylococcus aureus = test: Minimum inhibitory concentration against Staphylococcus aureus L 165; assay type: functional
Procedure, shortened: (§1)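 MIC (µg/mL) by microbroth dilution in Iso-Sensitest broth; final inoculum 10^4 cfu/mL; 24 h at 37 °C in air.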

Streptococcus pyogenes [2] = test: Efficacy of compound administered perorally against Streptococcus pyogenes L 49 Septicemia in mouse; assay type: functional; details: po
Procedure, shortened: (§2)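 Mice were infected intraperitoneally with about 10^5 Strep. pyogenes L 49 cells, about 100 times the 50% lethal dose. Groups of 5–8 mice were treated once right after challenge, by the route stated in the line. ED50 (mg/kg) was derived from percentage survival at each dose on day 7 (Spearman-Kärber).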

Streptococcus pyogenes [3] = test: Efficacy of compound administered subcutaneously against Streptococcus pyogenes L 49 Septicemia in mouse; assay type: functional; details: sc; procedure, shortened: as §2
[4] = test system: Staphylococcus epidermidis; test: Minimum inhibitory concentration against Staphylococcus epidermidis ATCC 12228; assay type: functional; procedure, shortened: as §1
Streptococcus pneumoniae = test: Minimum inhibitory concentration against Streptococcus pneumoniae L 44; assay type: functional
Procedure, shortened: (§3)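 MIC (µg/mL) by microbroth dilution in Todd-Hewitt broth, final inoculum 10^4 cfu/mL, incubated 24 h at 37 °C in air.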

[5] = test system: Staphylococcus haemolyticus; test: Minimum inhibitory concentration against Staphylococcus haemolyticus L 602; assay type: functional; procedure, shortened: as §1
Streptococcus pyogenes [6] = test: Minimum inhibitory concentration against Streptococcus pyogenes L 49; assay type: functional; procedure, shortened: as §3
Escherichia coli = test: Minimum inhibitory concentration against Escherichia coli L 47; assay type: functional; procedure, shortened: as §1
Proteus vulgaris = test: Minimum inhibitory concentration against Proteus vulgaris ATCC 881; assay type: functional; procedure, shortened: as §1
Pseudomonas aeruginosa = test: Minimum inhibitory concentration against Pseudomonas aeruginosa ATCC 10145; assay type: functional; procedure, shortened: as §1

Compound	Ka [1] [M⁻¹]	MIC (Enterococcus faecalis) [µg/mL]	MIC (Staphylococcus aureus) [µg/mL]	MIC [4] [µg/mL]	MIC (Streptococcus pneumoniae) [µg/mL]	MIC (Streptococcus pyogenes [6]) [µg/mL]	MIC (Escherichia coli) [µg/mL]	MIC (Proteus vulgaris) [µg/mL]	MIC (Pseudomonas aeruginosa) [µg/mL]	ED50 (Streptococcus pyogenes [2]) [mg/kg]	ED50 (Streptococcus pyogenes [3]) [mg/kg]	MIC [5] [µg/mL]
NCCCN1CCCCN(CCCNC(=O)[C@H]2NC(=O)[C@H]3NC(=O)[C@H](NC(=O)[C@@H]4NC(=O)[C@H]5NC(=O)[C@@H](Cc6ccc(c(Cl)c6)Oc6cc4cc(c6O)Oc4ccc(cc4Cl)[C@H]3O)NC(=O)[C@H](N)c3ccc(O)c(c3)Oc3cc(O)cc5c3)c3ccc(O)c(c3)-c3c(O)cc(O)cc32)CCCC1	–	0.125 (≈ 0.087 µM)	0.063 (≈ 0.0438 µM)	0.063 (≈ 0.0438 µM)	0.125 (≈ 0.087 µM)	0.063 (≈ 0.0438 µM)	4 (≈ 2.78 µM)	128 (≈ 89.1 µM)	16 (≈ 11.1 µM)	–	–	0.125 (≈ 0.087 µM)
CC(=O)N[C@@H]1[C@H](O[C@@H]2c3ccc(c(Cl)c3)Oc3cc4cc(c3O[C@@H]3O[C@@H](CO)[C@@H](O)[C@H](O)[C@@H]3NC(=O)CCCCCCC(C)C)Oc3ccc(cc3Cl)C[C@H]3NC(=O)[C@H](N)c5ccc(O)c(c5)Oc5cc(O)cc(c5)[C@H](NC3=O)C(=O)N[C@H]4C(=O)N[C@H]3C(=O)N[C@@H]2C(=O)N[C@H](C(=O)NCCNCCCNCCN)c2cc(O)cc(O[C@H]4O[C@H](CO)[C@@H](O)[C@@H](O)[C@@H]4O)c2-c2cc3ccc2O)O[C@@H](CO)[C@@H](O)[C@@H]1O	350000	0.125 (≈ 0.0618 µM)	0.125 (≈ 0.0618 µM)	0.063 (≈ 0.0312 µM)	0.125 (≈ 0.0618 µM)	0.063 (≈ 0.0312 µM)	–	–	–	–	–	0.125 (≈ 0.0618 µM)
CC(=O)N[C@@H]1[C@H](O[C@@H]2c3ccc(c(Cl)c3)Oc3cc4cc(c3O[C@@H]3O[C@@H](CO)[C@@H](O)[C@H](O)[C@@H]3NC(=O)CCCCCCC(C)C)Oc3ccc(cc3Cl)C[C@H]3NC(=O)[C@H](N)c5ccc(O)c(c5)Oc5cc(O)cc(c5)[C@H](NC3=O)C(=O)N[C@H]4C(=O)N[C@H]3C(=O)N[C@@H]2C(=O)N[C@H](C(=O)N2CCNCCNCCNCCNCCNCC2)c2cc(O)cc(O[C@H]4O[C@H](CO)[C@@H](O)[C@@H](O)[C@@H]4O)c2-c2cc3ccc2O)O[C@@H](CO)[C@@H](O)[C@@H]1O	350000	0.125 (≈ 0.059 µM)	0.25 (≈ 0.118 µM)	0.125 (≈ 0.059 µM)	0.063 (≈ 0.0297 µM)	0.063 (≈ 0.0297 µM)	–	–	–	–	–	8 (≈ 3.77 µM)
CC(=O)N[C@@H]1[C@H](O[C@@H]2c3ccc(c(Cl)c3)Oc3cc4cc(c3O[C@@H]3O[C@@H](CO)[C@@H](O)[C@H](O)[C@@H]3NC(=O)CCCCCCC(C)C)Oc3ccc(cc3Cl)C[C@H]3NC(=O)[C@H](N)c5ccc(O)c(c5)Oc5cc(O)cc(c5)[C@H](NC3=O)C(=O)N[C@H]4C(=O)N[C@H]3C(=O)N[C@@H]2C(=O)N[C@H](C(=O)NCCCNCCNCCCN)c2cc(O)cc(O[C@H]4O[C@H](CO)[C@@H](O)[C@@H](O)[C@@H]4O)c2-c2cc3ccc2O)O[C@@H](CO)[C@@H](O)[C@@H]1O	350000	0.125 (≈ 0.0614 µM)	0.25 (≈ 0.123 µM)	0.125 (≈ 0.0614 µM)	0.125 (≈ 0.0614 µM)	0.063 (≈ 0.0309 µM)	–	–	–	–	–	0.125 (≈ 0.0614 µM)

Continued by falling MIC (Enterococcus faecalis), values first:

Ka [1] [M⁻¹]	MIC (Enterococcus faecalis) [µg/mL]	MIC (Staphylococcus aureus) [µg/mL]	MIC [4] [µg/mL]	MIC (Streptococcus pneumoniae) [µg/mL]	MIC (Streptococcus pyogenes [6]) [µg/mL]	MIC (Escherichia coli) [µg/mL]	MIC (Proteus vulgaris) [µg/mL]	MIC (Pseudomonas aeruginosa) [µg/mL]	Compound	ED50 (Streptococcus pyogenes [2]) [mg/kg]	ED50 (Streptococcus pyogenes [3]) [mg/kg]	MIC [5] [µg/mL]
350000	0.125 (≈ 0.059 µM)	0.25 (≈ 0.118 µM)	0.063 (≈ 0.0297 µM)	0.125 (≈ 0.059 µM)	0.063 (≈ 0.0297 µM)	–	–	–	CC(=O)N[C@@H]1[C@H](O[C@@H]2c3ccc(c(Cl)c3)Oc3cc4cc(c3O[C@@H]3O[C@@H](CO)[C@@H](O)[C@H](O)[C@@H]3NC(=O)CCCCCCC(C)C)Oc3ccc(cc3Cl)C[C@H]3NC(=O)[C@H](N)c5ccc(O)c(c5)Oc5cc(O)cc(c5)[C@H](NC3=O)C(=O)N[C@H]4C(=O)N[C@H]3C(=O)N[C@@H]2C(=O)N[C@H](C(=O)NCCCN2CCCCN(CCCN)CCCC2)c2cc(O)cc(O[C@H]4O[C@H](CO)[C@@H](O)[C@@H](O)[C@@H]4O)c2-c2cc3ccc2O)O[C@@H](CO)[C@@H](O)[C@@H]1O	60	0.06	0.125 (≈ 0.059 µM)
–	0.125 (≈ 0.0886 µM)	0.125 (≈ 0.0886 µM)	0.032 (≈ 0.0227 µM)	0.125 (≈ 0.0886 µM)	0.125 (≈ 0.0886 µM)	32 (≈ 22.7 µM)	> 128	128 (≈ 90.7 µM)	CCN(CC)CCN(CCCN)CCCNC(=O)[C@H]1NC(=O)[C@H]2NC(=O)[C@H](NC(=O)[C@@H]3NC(=O)[C@H]4NC(=O)[C@@H](Cc5ccc(c(Cl)c5)Oc5cc3cc(c5O)Oc3ccc(cc3Cl)[C@H]2O)NC(=O)[C@H](N)c2ccc(O)c(c2)Oc2cc(O)cc4c2)c2ccc(O)c(c2)-c2c(O)cc(O)cc21	–	–	0.125 (≈ 0.0886 µM)
